Assay results from article PMC10621021 (ACS Omega, 2023).
“And” between values parts separate entries of the source, which are not always exact repeats. Equal values may be shown once.

Legend:
[1] = tested on: intracellular amastigotes of L. amazonensis RFP; format: cell-based, Leishmania amazonensis; details: for antileishmanial activity on amastigotes (in words): L. amazonensis intracellular amastigotes, up to 100 μM
Procedure, shortened: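 BALB/c peritoneal macrophages (3% thioglycolate-elicited), adherent, infected 10:1 with stationary-phase RFP-transfected L. amazonensis IFLA/BR/67/PH8 promastigotes. After 4 h, wash, then compound 12.5–100 μM for 72 h at 33 °C, 5% CO2. Lysis in deionized water, fluorescence Ex 540/Em 600 nm. IC50 from mean of three independent experiments.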

[2] = tested on: L. amazonensis promastigotes; test: Antileishmanial activity against promastigotes of L. amazonensis; format: cell-based, Leishmania amazonensis; details: for antileishmanial activity on promastigotes (in words): L. amazonensis promastigotes, up to 100 μM; for IC50: Leishmania amazonensis, 72 h, read-out: Promastigotes IC50, L. amazonensis promastigotes, MTT, 72 h, 6.25–100 μM
Procedure, shortened: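 Log-phase promastigotes at 2 × 10^6 cells/mL exposed to compound 6.25–100 μM for 72 h at 25 °C. MTT (5 mg/mL solution) added for 4 h, absorbance read at 570 nm. Viability is expressed relative to untreated parasites. IC50 from three independent experiments; miltefosine was the reference.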

HEPG2 = test: MTT cell viability, HEPG2; format: cell-based, human; details: 25 μM
MDA-MB-231 = test: MTT cell viability, MDA-MB-231; format: cell-based, human; details: 25 μM
[3] = tested on: amastigote stages of Leishmania major; details: cited from earlier work

Structure (SMILES) | antileishmanial activity on amastigotes (in words) [1] | antileishmanial activity on promastigotes (in words) [2] | cytotoxicity on HEP-G2 (in words) (HEPG2) | cytotoxicity on MDA-MB-231 (in words) (MDA-MB-231) | further results
CC(C)(C)CC(C)(C)Nc1c(-c2cccs2)nc2ncccn12 [Compound 26, 2-(thiophen-2-yl)-N-(2,4,4-trimethylpentan-2-yl)imidazo[1,2-a]pyrimidin-3-amine] | showed an effect on L. amazonensis amastigotes only |  |  |  | 
CCCCc1nc2ncccn2c1NC(C)(C)CC(C)(C)C [Compound 27, 2-butyl-N-(2,4,4-trimethylpentan-2-yl)imidazo[1,2-a]pyrimidin-3-amine] | moderate activity | moderate activity |  |  | 
CC(C)(C)CC(C)(C)Nc1c(-c2ccccc2)nc2ncccn12 [Compound 18, 2-phenyl-N-(2,4,4-trimethylpentan-2-yl)imidazo[1,2-a]pyrimidin-3-amine] |  |  | no any significant cytotoxicity | no any significant cytotoxicity | 
COc1ccc(-c2nc3ncccn3c2NC(C)(C)CC(C)(C)C)cc1O [Compound 22, 2-methoxy-5-(3-((2,4,4-trimethylpentan-2-yl)amino)imidazo[1,2-a]pyrimidin-2-yl)phenol] | not tolerated for the antileishmanial activity | not tolerated for the antileishmanial activity | no any significant cytotoxicity | no any significant cytotoxicity | 
CCCCCCCCc1nc2ncccn2c1NC(C)(C)CC(C)(C)C [Compound 28, 2-octyl-N-(2,4,4-trimethylpentan-2-yl)imidazo[1,2-a]pyrimidin-3-amine] | moderate activity | moderate activity |  |  | 
CC(C)(C)CC(C)(C)Nc1c(-c2cccnc2)nc2ncccn12 [Compound 25, 2-(pyridin-3-yl)-N-(2,4,4-trimethylpentan-2-yl)imidazo[1,2-a]pyrimidin-3-amine] | evaded the activity | evaded the activity | no any significant cytotoxicity | no any significant cytotoxicity | 
CC(C)(C)CC(C)(C)Nc1c(-c2cccc(C#N)c2)nc2ncccn12 [Compound 24, 3-(3-((2,4,4-trimethylpentan-2-yl)amino)imidazo[1,2-a]pyrimidin-2-yl)benzonitrile] |  |  | no any significant cytotoxicity | no any significant cytotoxicity | Selectivity Index ([1]; SI: CC50 in peritoneal macrophages/IC50 in intracellular amastigotes): 10 and > 10; IC50 [2]: < 10 µM
CC(C)(C)CC(C)(C)Nc1c(-c2cccc([N+](=O)[O-])c2)nc2ncccn12 [Compound 23, 2-(3-nitrophenyl)-N-(2,4,4-trimethylpentan-2-yl)imidazo[1,2-a]pyrimidin-3-amine] | did not show any biological activity | did not show any biological activity |  |  | 
CC(C)(C)CC(C)(C)Nc1c(-c2ccc3c(c2)OCO3)nc2ncccn12 [Compound 14, 2-(benzo[d][1,3]dioxol-5-yl)-N-(2,4,4-trimethylpentan-2-yl)imidazo[1,2-a]pyrimidin-3-amine] |  |  |  |  | IC50 [2]: 46.1 µM
Cc1ccc(-c2c(-c3ccccc3)nc3ccccn23)cc1 [Compound 2, 2-phenyl-3-(p-tolyl)imidazo[1,2-a]pyridine] |  |  |  |  | IC50 [3]: 4 µM
